ChEMBL document CHEMBL4433211, “Discovery of the First-in-Class GSK-3β/HDAC Dual Inhibitor as Disease-Modifying Agent To Combat Alzheimer's Disease” (ACS Med Chem Lett, 2019)
Calls of active or inactive are those of the source. No cut-off for these calls is given here.

Experiments:
[1] = target: T1, Glycogen synthase kinase-3 beta (Homo sapiens, UniProt P49841); assay: Inhibition of GSK3beta in human SH-SY5Y cells assessed as reduction in copper-induced tau hyperphosphorylation at 10 mM preincubated for 1 hr followed by copper addition and measured after 26 hrs by ELISA; assay type: cell-based; conditions: in the assay text read “16 hrs” for “26 hrs”
Outline: (§1)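 Differentiated SH-SY5Y cells pretreated 1 h with test agent (LiCl 10 mM reference; compounds 10 μM), then copper 400 μM for 16 h; cells scraped, phospho-tau quantified by immunoenzymatic assay at 450 nm; mean ± SEM.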
Target sequence in this assay (P49841 whole entry, looked up): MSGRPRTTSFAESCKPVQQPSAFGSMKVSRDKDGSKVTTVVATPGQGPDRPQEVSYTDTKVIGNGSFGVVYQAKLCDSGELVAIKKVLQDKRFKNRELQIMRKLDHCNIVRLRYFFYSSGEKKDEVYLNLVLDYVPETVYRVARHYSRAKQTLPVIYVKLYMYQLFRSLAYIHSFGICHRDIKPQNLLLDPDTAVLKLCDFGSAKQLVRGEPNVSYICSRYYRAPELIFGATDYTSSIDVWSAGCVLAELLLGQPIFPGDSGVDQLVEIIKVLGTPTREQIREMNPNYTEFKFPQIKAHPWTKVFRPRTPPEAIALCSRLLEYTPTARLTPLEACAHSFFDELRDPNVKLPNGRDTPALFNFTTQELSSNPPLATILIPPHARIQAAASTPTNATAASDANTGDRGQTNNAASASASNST

[2] = tested on: SH-SY5Y; assay: Induction of neurogenesis in human SH-SY5Y cells assessed as upregulation of GAP43 mRNA at 10 uM incubated for 24 hrs by RT-PCR analysis; assay type: functional, cell-based
Outline: (§2)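 SH-SY5Y cells treated 24 h (10 μM, or 1 μM for one parent compound; retinoic acid positive control); GAP43, N-myc and MAP-2 mRNA measured by RT-PCR, expressed as fold of control.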

[3] = tested on: SH-SY5Y; assay: Induction of neurogenesis in human SH-SY5Y cells assessed as upregulation of MAP-2 mRNA at 10 uM incubated for 24 hrs by RT-PCR analysis; assay type: functional, cell-based; outline: as §2
[4] = tested on: SH-SY5Y; assay: Induction of neurogenesis in human SH-SY5Y cells assessed as upregulation of N-myc mRNA at 10 uM incubated for 24 hrs by RT-PCR analysis; assay type: functional, cell-based; outline: as §2
[5] = tested on: SH-SY5Y; assay: Induction of neurogenesis in human SH-SY5Y cells assessed as stimulation of neurite outgrowth at 10 uM incubated for 72 hrs by phase contrast microscopic analysis; assay type: functional, cell-based
Outline: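 SH-SY5Y cells treated 72 h at 10 μM, retinoic acid (10 μM) as positive control; neurite-bearing cells scored from images taken at 20× magnification.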

[6] = target: T1, Glycogen synthase kinase-3 beta; assay: Inhibition of human recombinant GSK3beta using GSM as substrate incubated for 30 mins by luminescence based assay
Target sequence in this assay (P49841 whole entry): as the sequence (P49841 whole entry, looked up) above

[7] = target: T2, Protein deacetylase HDAC6 (Homo sapiens, UniProt Q9UBN7); assay: Inhibition of human recombinant his tagged HDAC6 expressed in baculovirus infected […] insect cells using batcp as substrate incubated for 1 hr by fluorescence based assay
T2 sequence (Q9UBN7 whole entry): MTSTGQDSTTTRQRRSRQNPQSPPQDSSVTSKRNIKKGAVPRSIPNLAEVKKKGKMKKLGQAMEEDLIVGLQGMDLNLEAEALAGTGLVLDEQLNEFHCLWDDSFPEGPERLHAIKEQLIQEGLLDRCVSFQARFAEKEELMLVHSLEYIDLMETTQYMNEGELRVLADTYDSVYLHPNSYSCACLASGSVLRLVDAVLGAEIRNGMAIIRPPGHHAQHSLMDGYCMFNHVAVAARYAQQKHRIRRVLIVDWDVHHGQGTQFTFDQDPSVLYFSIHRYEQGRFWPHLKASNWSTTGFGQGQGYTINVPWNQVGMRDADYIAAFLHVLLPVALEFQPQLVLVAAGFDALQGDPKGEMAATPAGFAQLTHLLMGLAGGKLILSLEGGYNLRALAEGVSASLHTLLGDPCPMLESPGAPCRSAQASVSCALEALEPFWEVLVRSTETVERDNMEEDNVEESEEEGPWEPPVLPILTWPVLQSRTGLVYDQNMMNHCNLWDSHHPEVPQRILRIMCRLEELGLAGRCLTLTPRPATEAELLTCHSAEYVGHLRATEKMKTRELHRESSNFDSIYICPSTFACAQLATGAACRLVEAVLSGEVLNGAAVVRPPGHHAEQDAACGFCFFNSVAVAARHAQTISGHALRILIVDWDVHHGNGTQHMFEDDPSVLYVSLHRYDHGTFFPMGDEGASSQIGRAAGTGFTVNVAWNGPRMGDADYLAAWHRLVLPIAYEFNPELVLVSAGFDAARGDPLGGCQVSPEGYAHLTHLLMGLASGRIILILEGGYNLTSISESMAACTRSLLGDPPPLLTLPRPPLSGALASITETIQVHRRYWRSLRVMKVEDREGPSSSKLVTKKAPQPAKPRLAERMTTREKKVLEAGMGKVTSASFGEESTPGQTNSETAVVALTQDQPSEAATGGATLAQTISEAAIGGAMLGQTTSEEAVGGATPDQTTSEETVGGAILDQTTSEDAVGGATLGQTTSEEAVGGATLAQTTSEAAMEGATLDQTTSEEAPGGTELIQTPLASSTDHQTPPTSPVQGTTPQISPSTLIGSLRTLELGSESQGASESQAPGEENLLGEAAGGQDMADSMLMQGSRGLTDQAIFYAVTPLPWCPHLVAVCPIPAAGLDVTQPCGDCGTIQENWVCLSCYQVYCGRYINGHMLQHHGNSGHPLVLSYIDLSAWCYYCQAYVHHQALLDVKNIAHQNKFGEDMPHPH

[8] = target: T3, Histone deacetylase 1 (Homo sapiens, UniProt Q13547); assay: Inhibition of human recombinant his tagged HDAC1 expressed in baculovirus infected […] insect cells using tertbutyloxycarbonyl (Boc)-(Ac)-Lys-7-amino-4-methylcoumarin as substrate incubated for 1 hr by fluorescence based assay
[9] = target: Histone deacetylase (Homo sapiens) (UniProt Q13547+O15379+Q9UBN7+Q92769+Q9UQL6+Q8WUI4+Q9BY41+Q96DB2+P56524+Q9UKV0+Q969S8); assay: Synergistic inhibition of HDAC in human SH-SY5Y cells assessed as increase in acetylation of alpha-tubulin incubated for 30 hrs in presence of verinostat by Western blot analysis; assay type: cell-based
[10] = target: T3, Histone deacetylase 1; assay: Inhibition of human recombinant his tagged HDAC1 expressed in baculovirus infected […] insect cells up to 30 uM using tertbutyloxycarbonyl (Boc)-(Ac)-Lys-7-amino-4-methylcoumarin as substrate incubated for 1 hr by fluorescence based assay
[11] = tested on: Microglia; assay: Immunomodulatory activity in LPS treated Wistar rat primary microglial cells assessed as effect on TREM2 expression level at 5 to 50 uM incubated for 24 hrs by western blot analysis; assay type: functional, cell-based
Outline: (§3)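 Primary microglial cells treated 24 h with LPS in presence or absence of test compound; NOS2, MRC1 and TREM2 protein assessed by Western blot, normalized to GAPDH.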

[12] = tested on: Microglia; assay: Immunomodulatory activity in LPS treated Wistar rat primary microglial cells assessed as decrease in NOS2 expression level at 5 to 50 uM incubated for 24 hrs by western blot analysis; assay type: functional, cell-based; outline: as §3
[13] = tested on: Cerebellar granule neurone; assay: Neuroprotective activity against 6-OHDA-induced cell death in Wistar rat primary cerebellar granule neurons at 20 uM preincubated for 6 hrs followed by 6-OHDA addition and measured after 24 hrs in presence of in presence of 5 uM verinostat by MTT assay; assay type: functional, cell-based
Outline: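 Primary differentiated cerebellar granule neurons challenged with 6-OHDA with or without test compound; viability assessed; mean ± SE of at least 3 experiments in quadruplicate, one-way ANOVA with Bonferroni post hoc test.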

[14] = target: T1, Glycogen synthase kinase-3 beta; assay: Inhibition of GSK3beta in human SH-SY5Y cells assessed as reduction in copper-induced tau hyperphosphorylation at 10 uM preincubated for 1 hr followed by copper addition and measured after 26 hrs by ELISA; assay type: cell-based; conditions: in the assay text read “16 hrs” for “26 hrs”; outline: as §1
Target sequence in this assay (P49841 whole entry, looked up): as the sequence (P49841 whole entry, looked up) above

[15] = tested on: Microglia; assay: Immunomodulatory activity in LPS treated Wistar rat primary microglial cells assessed as decrease in MRC1 expression level at 5 to 50 uM incubated for 24 hrs by western blot analysis; assay type: functional, cell-based; outline: as §3
[16] = target: T4, Protein deacetylase HDAC6 (Homo sapiens) (UniProt Q9UBN7); assay: Inhibition of human recombinant his tagged HDAC6 expressed in baculovirus infected […] insect cells up to 30 uM using batcp as substrate incubated for 1 hr by fluorescence based assay
T4 sequence (whole entry): T2 sequence (Q9UBN7 whole entry)

[17] = tested on: SH-SY5Y; assay: Synergistic neuroprotective activity against H2O2-induced cell death in human SH-SY5Y cells at 0.1 uM incubated for 24 hrs in presence of verinostat by MTS assay; assay type: functional, cell-based
Outline: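 SH-SY5Y cells challenged 24 h with H2O2 (25 and 50 μM) in presence of compounds (0.1–10 μM), alone or as a two-compound combination; viability by MTS assay as % of control.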

T3 sequence (Q13547 whole entry): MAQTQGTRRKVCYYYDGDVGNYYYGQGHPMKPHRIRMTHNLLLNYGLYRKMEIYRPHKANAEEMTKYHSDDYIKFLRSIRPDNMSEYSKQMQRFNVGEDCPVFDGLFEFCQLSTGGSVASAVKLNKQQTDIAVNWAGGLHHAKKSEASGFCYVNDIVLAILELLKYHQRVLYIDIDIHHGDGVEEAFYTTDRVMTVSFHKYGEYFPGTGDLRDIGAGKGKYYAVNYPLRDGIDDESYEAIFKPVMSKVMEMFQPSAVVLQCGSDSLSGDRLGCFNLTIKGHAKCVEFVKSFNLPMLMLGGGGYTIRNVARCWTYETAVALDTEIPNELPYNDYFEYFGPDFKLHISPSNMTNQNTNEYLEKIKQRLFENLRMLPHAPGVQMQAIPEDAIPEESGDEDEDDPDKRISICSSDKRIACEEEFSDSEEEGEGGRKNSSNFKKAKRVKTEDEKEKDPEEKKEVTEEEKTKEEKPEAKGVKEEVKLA

SMILES: [Cl-].[Li+]
- inhibition [1]: Active

SMILES: CC1=C(/C=C/C(C)=C/C=C/C(C)=C/C(=O)O)C(C)(C)CCC1
- Activity [2]: Active
- Activity [3]: Active
- Activity [4]: Active
- Activity [5]: Active

SMILES: O=C(CCCCNC(=S)Nc1ccc2c(c1)C(=O)NC2=O)NO
- IC50 [6]: 4.11 µM
- IC50 [7]: 14.7 µM
- IC50 [8]: 5.02 µM

SMILES: O=C1NC(=O)c2ccccc21 [PHTHALIMIDE]
- inhibition [9]: inactive
- Activity [2]: Active
- Activity [3]: Active
- Activity [4]: inactive
- IC50 [6]: 20.2 µM
- Activity [5]: Active
- inhibition [10]: inactive
- Activity [11]: inactive
- Activity [12]: Active
- Activity [13]: Active
- inhibition [14]: Active
- Activity [15]: Active
- inhibition [16]: inactive
- Activity [17]: inactive
